pKi: −log10 of the molar value.
Assays:
NADPH oxidase 4 = target: T1, NADPH oxidase 4 (Homo sapiens, UniProt Q9NPH5); assay: Antagonist activity at human NOX4 expressed in CHO cell membrane coexpressing tetracylin repressor assessed as inhibition of ROS production after 20 mins by cell-free amplex red assay; assay type: functional; conditions: in the assay text read “HEK293 cell membrane” for “CHO cell membrane”
T1 sequence (Q9NPH5 whole entry): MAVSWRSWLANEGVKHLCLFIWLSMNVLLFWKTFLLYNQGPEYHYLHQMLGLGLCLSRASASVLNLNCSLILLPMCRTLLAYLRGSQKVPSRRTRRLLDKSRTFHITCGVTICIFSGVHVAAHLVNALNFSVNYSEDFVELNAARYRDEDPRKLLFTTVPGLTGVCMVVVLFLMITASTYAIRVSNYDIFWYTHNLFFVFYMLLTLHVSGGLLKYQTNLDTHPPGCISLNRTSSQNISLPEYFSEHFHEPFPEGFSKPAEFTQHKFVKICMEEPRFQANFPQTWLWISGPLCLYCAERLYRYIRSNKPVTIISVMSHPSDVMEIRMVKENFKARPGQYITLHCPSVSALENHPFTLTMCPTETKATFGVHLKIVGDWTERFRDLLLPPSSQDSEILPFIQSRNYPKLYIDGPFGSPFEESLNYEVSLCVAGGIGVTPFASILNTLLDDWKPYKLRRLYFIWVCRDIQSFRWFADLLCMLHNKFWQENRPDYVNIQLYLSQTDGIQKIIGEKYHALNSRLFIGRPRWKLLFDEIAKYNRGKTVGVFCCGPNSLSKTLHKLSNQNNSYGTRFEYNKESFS
Summary of the method: (§1)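 Membranes from tetracycline-induced (24 h) Nox-expressing cells or human PMN (Nox2), sucrose-gradient purified; or xanthine oxidase. Incubated in PBS with Amplex Red, HRP and cofactors; NADPH (Nox) or xanthine starts ROS. Compound 1 nM–100 µM, 20 min at 37 °C, plate-reader. Background without membranes or agonist. Ki by Cheng-Prusoff; mean of ≥3 experiments in triplicate.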

NADPH oxidase 2 = target: T2, NADPH oxidase 2 (Homo sapiens, UniProt P04839); assay: Antagonist activity at human NOX2 in human polymorphonuclear cell membrane assessed as inhibition of ROS production after 20 mins by cell-free amplex red assay; assay type: functional; summary of the method: as §1
T2 sequence (P04839 whole entry): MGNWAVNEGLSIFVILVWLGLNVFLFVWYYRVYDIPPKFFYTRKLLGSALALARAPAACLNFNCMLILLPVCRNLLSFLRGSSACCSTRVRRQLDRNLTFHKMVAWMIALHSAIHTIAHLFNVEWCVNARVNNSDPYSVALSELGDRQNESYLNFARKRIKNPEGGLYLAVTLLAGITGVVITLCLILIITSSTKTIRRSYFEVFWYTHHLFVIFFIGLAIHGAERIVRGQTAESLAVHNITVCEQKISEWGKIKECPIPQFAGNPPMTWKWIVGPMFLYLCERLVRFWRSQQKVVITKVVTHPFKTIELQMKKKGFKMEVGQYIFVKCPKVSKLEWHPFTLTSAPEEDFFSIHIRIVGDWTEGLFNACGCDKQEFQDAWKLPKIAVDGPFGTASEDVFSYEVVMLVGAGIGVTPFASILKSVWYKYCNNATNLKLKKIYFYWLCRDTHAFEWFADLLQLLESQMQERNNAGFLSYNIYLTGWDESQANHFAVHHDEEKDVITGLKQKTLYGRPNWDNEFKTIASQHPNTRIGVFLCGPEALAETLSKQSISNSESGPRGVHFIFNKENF

NADPH oxidase 5 = target: T3, NADPH oxidase 5 (Homo sapiens, UniProt Q96PH1); assay: Antagonist activity at human NOX5 assessed as inhibition of ROS production after 20 mins by cell-free amplex red assay; assay type: functional; summary of the method: as §1
T3 sequence (Q96PH1 whole entry): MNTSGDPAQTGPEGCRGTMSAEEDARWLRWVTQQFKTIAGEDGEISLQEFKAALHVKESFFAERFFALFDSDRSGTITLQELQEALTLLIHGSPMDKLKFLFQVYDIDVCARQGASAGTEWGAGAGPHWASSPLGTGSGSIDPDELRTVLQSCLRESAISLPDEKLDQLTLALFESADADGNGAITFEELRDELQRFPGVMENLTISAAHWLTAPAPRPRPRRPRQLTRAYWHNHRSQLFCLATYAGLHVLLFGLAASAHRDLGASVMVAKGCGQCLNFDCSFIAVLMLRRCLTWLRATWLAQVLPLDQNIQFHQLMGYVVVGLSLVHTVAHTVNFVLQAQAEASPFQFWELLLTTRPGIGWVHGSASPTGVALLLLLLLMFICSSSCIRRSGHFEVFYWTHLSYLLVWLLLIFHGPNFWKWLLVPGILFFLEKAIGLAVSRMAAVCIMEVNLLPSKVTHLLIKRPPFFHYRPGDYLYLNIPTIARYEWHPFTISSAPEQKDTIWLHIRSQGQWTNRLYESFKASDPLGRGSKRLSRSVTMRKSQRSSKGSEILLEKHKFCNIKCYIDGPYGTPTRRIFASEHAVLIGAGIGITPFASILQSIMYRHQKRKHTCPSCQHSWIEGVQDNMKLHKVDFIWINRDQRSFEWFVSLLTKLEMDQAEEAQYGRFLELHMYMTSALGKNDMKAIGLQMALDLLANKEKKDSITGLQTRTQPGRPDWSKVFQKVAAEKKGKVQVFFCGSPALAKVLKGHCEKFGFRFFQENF

NADPH oxidase 1 = target: T4, NADPH oxidase 1 (Homo sapiens, UniProt Q9Y5S8); assay: Antagonist activity at human NOX1 expressed in CHO cell membrane coexpressing tetracylin repressor assessed as inhibition of ROS production after 20 mins by cell-free amplex red assay; assay type: functional; summary of the method: as §1
T4 sequence (Q9Y5S8 whole entry): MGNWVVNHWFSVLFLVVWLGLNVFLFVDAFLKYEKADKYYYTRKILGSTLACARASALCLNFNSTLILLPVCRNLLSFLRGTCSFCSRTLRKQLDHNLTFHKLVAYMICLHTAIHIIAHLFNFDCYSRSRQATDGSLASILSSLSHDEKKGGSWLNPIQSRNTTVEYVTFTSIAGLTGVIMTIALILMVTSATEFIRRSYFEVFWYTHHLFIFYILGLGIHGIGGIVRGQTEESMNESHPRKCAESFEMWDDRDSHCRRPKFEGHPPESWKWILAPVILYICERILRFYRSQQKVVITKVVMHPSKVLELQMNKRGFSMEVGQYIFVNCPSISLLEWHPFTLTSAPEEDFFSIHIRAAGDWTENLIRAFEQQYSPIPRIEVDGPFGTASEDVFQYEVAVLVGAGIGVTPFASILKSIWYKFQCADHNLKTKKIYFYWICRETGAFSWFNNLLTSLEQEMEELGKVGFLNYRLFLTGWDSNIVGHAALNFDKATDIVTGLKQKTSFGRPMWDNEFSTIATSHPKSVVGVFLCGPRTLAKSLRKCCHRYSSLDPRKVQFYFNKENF

[1] = Lipophilicity, log D of the compound at pH 7.4; assay type: physicochemical; conditions: buffer
[2] = Clearance in human liver microsomes assessed per mg of protein at 0.5 uM; assay type: ADME, Microsome; conditions: read-out: CLH
Summary of the method: (§2)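 Pooled rat (male Sprague Dawley) or human (mixed-sex) liver microsomes at 0.5 mg/mL final, 0.1 M phosphate pH 7.4, compound 0.5 µM final, 0.25% DMSO, 37 °C; 1 mM NADPH starts reaction. Sampled 0–45 min, methanol quench with internal standard, LC/MS-MS; intrinsic clearance from compound loss.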

[3] = Clearance in Sprague-Dawley rat liver microsomes assessed per mg of protein at 0.5 uM; assay type: ADME, Microsome; conditions: read-out: CLH; summary of the method: as §2
[4] = Apparent permeability across human Caco2 cells at 10 uM after 2 hrs; assay type: ADME, cell-based; conditions: Caco-2
Summary of the method: (§3)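 Caco-2 monolayers grown 20 days, TEER >800 ohm·cm². Compound 10 µM final in HBSS pH 6.5 (1% DMSO), dosed apical (A→B) or basolateral (B→A), 2 h at 37 °C; both compartments sampled, LC–MS/MS cassette analysis with 5-point calibration.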

[5] = Fraction unbound in rat plasma containing 50% plasma protein; assay type: ADME, cell-free
Summary of the method: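 Rat plasma protein binding in 50% plasma; fraction unbound reported.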

[6] = Efflux ratio of apparent permeability across human Caco2 cells at 10 uM after 2 hrs; assay type: ADME, cell-based; conditions: Caco-2; summary of the method: as §3
Homo sapiens = species on record: Homo sapiens; assay: Selectivity ratio of Ki for human NOX2 to Ki for human NOX4
Summary of the method: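 Ratio of Ki values from the Amplex Red membrane ROS assay (PMN membranes for Nox2, Nox4-overexpressing membranes), NADPH-triggered, 1 nM–100 µM, 20 min at 37 °C; Ki via Cheng-Prusoff.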

SMILES	pKi (NADPH oxidase 4)	pKi (NADPH oxidase 2)	pKi (NADPH oxidase 5)	pKi (NADPH oxidase 1)	logD [1]	microsomal CLint at 0.5 µM [2] [µL/min/mg]	microsomal CLint at 0.5 µM [3] [µL/min/mg]	Papp at 2 h, 10 µM [4] [×10⁻⁶ cm/s]	fraction unbound [5]	efflux ratio at 2 h, 10 µM [6]	Ratio Ki (Homo sapiens)
O=c1c2c3n(c(=O)cc2[nH]n1-c1ccccc1Cl)CCOC3	6.81	6.36	6.31	6.76							
O=c1c2c3n(c(=O)cc2[nH]n1-c1ccccc1Cl)CCCN(Cc1cccc(Cl)c1)C3	7.00	5.94	6.32	6.98	2.76	81.4	153				
COc1ccccc1-n1[nH]c2cc(=O)n3c(c2c1=O)CN(Cc1ccccc1)CCC3	6.84	6.19	6.17	6.66							
COc1cccc(CN2CCCn3c(c4c(=O)n(-c5ccccc5OC)[nH]c4cc3=O)C2)c1	6.88	6.09	6.16	6.67							
Cl.O=c1c2c3n(c(=O)cc2[nH]n1-c1ccccc1Cl)CCCN(Cc1cccnc1)C3	7.03	5.86	5.94	6.68	0.92	21	31.1	1	0.029	18.7	
COc1cccc(CN2CCCn3c(c4c(=O)n(-c5ccccc5Cl)[nH]c4cc3=O)C2)c1.Cl	6.95	5.92	6.14	6.95	1.99	35	60.1	22.3	0.901	1.91	
O=c1c2c3n(c(=O)cc2[nH]n1-c1ccccc1Cl)CCCN(Cc1ccoc1)C3	6.95	5.99	6.02	6.70							
CC(C)(C)OC(=O)N1CCCn2c(c3c(=O)n(-c4ccccc4Cl)[nH]c3cc2=O)C1	6.99	5.89	6.23	6.83							
O=c1c2c3n(c(=O)cc2[nH]n1-c1ccccc1Cl)CCCN(Cc1ccccc1Cl)C3	7.12	5.94	6.21	7.06	2.76	87.1	164				
COc1ccc(CN2CCCn3c(c4c(=O)n(-c5ccccc5Cl)[nH]c4cc3=O)C2)cc1	6.94	6.11	6.16	6.74							
O=c1c2c3n(c(=O)cc2[nH]n1-c1ccccc1Cl)CCN(Cc1ccccc1)C3	6.85	5.70	5.85	6.40							
O=c1c2c3n(c(=O)cc2[nH]n1-c1ccccc1Cl)CCCNC3	7.06	6.44	6.44	6.92							4.2
COc1ccccc1-n1[nH]c2cc(=O)n3c(c2c1=O)CN(Cc1ccccn1)CCC3.Cl	7.03	6.29	6.21	6.66	0.33	15.7	32.1	1.4	0.069	16.8	
O=c1c2c3n(c(=O)cc2[nH]n1-c1ccccc1Cl)CCCN(Cc1ccc(Cl)cc1)C3	6.99	5.90	6.23	7.02	2.76	77.3	152				
COc1ccccc1CN1CCCn2c(c3c(=O)n(-c4ccccc4Cl)[nH]c3cc2=O)C1	6.95	5.75	6.13	6.88							

Reference: ChEMBL document CHEMBL1926564, “Design, synthesis and biological activity of original pyrazolo-pyrido-diazepine, -pyrazine and -oxazine dione derivatives as novel dual Nox4/Nox1 inhibitors” (Bioorg Med Chem, 2011)
